This note sets out measurements from ChEMBL document CHEMBL1938357, “Inhibition of Dengue virus and West Nile virus proteases by click chemistry-derived benz[d]isothiazol-3(2H)-one derivatives” (Bioorg Med Chem, 2012).

Experiment [1] concerns dengue virus type 2. In words: Inhibition of Dengue virus 2 NS2B-NS3 protease expressed in Escherichia coli using Bz-Nle-Lys-Arg-Arg-AMC as substrate at 25 uM measured every 90 sec upto 30 mins by spectrofluorometry. Put shortly:
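DENV2 NS2B(hydrophilic cofactor)-NS3pro, linked via Q-R and expressed in E. coli Top 10 F′, at 25 nM in 200 mM Tris-HCl pH 9.5, 6 mM NaCl, 30% glycerol. Compound at 25 μM (1% DMSO final) was pre-incubated at room temperature with enzyme. Bz-Nle-Lys-Arg-Arg-AMC added at 5.0 μM; read at 37 °C, ex 380/em 460 nm, every 90 s up to 30 min. % inhibition from RFU ± compound; triplicate averages.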

The subject of experiment [2] is dengue virus type 2. In words: Inhibition of Dengue virus 2 NS2B-NS3 protease expressed in Escherichia coli using Bz-Nle-Lys-Arg-Arg-AMC as substrate at 25 uM measured every 90 sec upto 30 mins by spectrofluorometry in the presence of 0.1% CHAPS. The method in brief: (§1)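 Detergent re-screen: 200 mM Tris-HCl pH 9.5, 6 mM NaCl, 30% glycerol, 0.1% CHAPS, with DENV2 NS2B-NS3pro at 25 nM or WNV NS2BH-NS3pro (5-residue spacer) at 28 nM. Compound at 25 μM, 1% DMSO final, pre-incubated at room temperature with enzyme. Substrate Bz-Nle-Lys-Arg-Arg-AMC at 5.0 μM; fluorescence at 380/460 nm at 37 °C over 30 min. Percent inhibition from RFU with vs without compound; triplicate averages.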

The subject of the next experiment is West Nile virus. Briefly: Inhibition of West Nile virus NS2B-NS3 protease expressed in Escherichia coli using Bz-Nle-Lys-Arg-Arg-AMC as substrate at 25 uM measured every 90 sec upto 30 mins by spectrofluorometry. Put shortly: as §1
Experiment [3] is described as follows: Inhibition of Dengue virus 2 NS2B-NS3 protease expressed in Escherichia coli using Bz-Nle-Lys-Arg-Arg-AMC as substrate measured every 90 sec upto 30 mins by spectrofluorometry. Also on record: species or system dengue virus type 2. Put shortly:
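Inhibitors at 10 nM, 50 nM, 0.1, 1, 2, 5, 10 and 25 μM were incubated 15 min with DENV2 NS2B-NS3pro (50 nM) in 200 mM Tris-HCl, 6 mM NaCl, 30% glycerol, pH 9.5. Bz-Nle-Lys-Arg-Arg-AMC (5.0 μM) was then added. Signal recorded at 37 °C (ex 380, em 460 nm) with buffer subtracted. IC50 derived by curve fitting.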

A short description of experiment [4]: Inhibition of Dengue virus 2 NS2B-NS3 protease expressed in Escherichia coli using Bz-Nle-Lys-Arg-Arg-AMC as substrate by spectrofluorometry. Also on record: species or system dengue virus type 2.

The structures appear in SMILES notation. Calls of active or inactive are those of the source. The calls are words filed in the database; no cut-off is given here.

Take `O=C(Cn1sc2ccccc2c1=O)NCc1cn(CC(=O)c2ccccc2)nn1`: in the experiment with dengue virus type 2 [1], the inhibition result was “inactive”. Regarding `O=C(Cn1sc2ccccc2c1=O)NCc1cn(CCc2ccccc2)nn1`, the inhibition result with dengue virus type 2 [1] is “inactive”. As for `O=C(Cn1cc(COc2cccc(NC(=O)Cn3sc4ccccc4c3=O)c2)nn1)Nc1ccc(Oc2ccccc2)cc1`, the inhibition result in the experiment with dengue virus type 2 [2], in the experiment on West Nile virus and in the experiment on dengue virus type 2 [1] was “Active” throughout. The IC50 in experiment [3] was 4.45 µM. Take `O=C(Cn1sc2ccccc2c1=O)Nc1cccc(OCc2cn(CC(=O)c3ccccc3)nn2)c1`: the inhibition result with dengue virus type 2 [2], in the experiment on West Nile virus and with dengue virus type 2 [1] was “Active” each time. Further, in experiment [3], the IC50 came out at 6.22 µM. Take `O=C(Cn1sc2ccccc2c1=O)NCc1cn(Cc2ccc(F)cc2)nn1`: the inhibition result with dengue virus type 2 [1] is “inactive”.

For `COC(=O)c1cccc(Cn2cc(CNC(=O)Cn3sc4ccccc4c3=O)nn2)c1`, in the experiment with dengue virus type 2 [1], the inhibition result was “inactive”. Still for that read-out and setting: in the case of `O=C(Cn1sc2ccccc2c1=O)NCc1cn(Cc2cccc(F)c2)nn1` it was “inactive”.

Consider `COC(=O)c1cccc(Cn2cc(COc3cccc(NC(=O)Cn4sc5ccccc5c4=O)c3)nn2)c1`, for which the inhibition result in the experiment with dengue virus type 2 [2] and in the experiment on dengue virus type 2 [1] was “Active” in each case.

Consider `O=C(Cn1sc2ccccc2c1=O)NCc1cn(Cc2ccccc2)nn1`, for which, in the experiment with dengue virus type 2 [1], the inhibition entry is “inactive”. On the same count and under the same terms, as for `COc1ccc(Cn2cc(CNC(=O)Cn3sc4ccccc4c3=O)nn2)cc1`, the entry is “inactive”; as for `O=C(Cn1sc2ccccc2c1=O)NCc1cn(CC(=O)Nc2ccccc2)nn1`, “inactive”; as for `O=C(Cn1sc2ccccc2c1=O)NCc1cn(CCCc2ccccc2)nn1`, “inactive”.

Consider `O=C(Cn1sc2ccccc2c1=O)Nc1cccc(OCc2cn(CC(=O)Nc3ccccc3Oc3ccccc3)nn2)c1`, for which the Ki in experiment [4] amounted to 4.77 µM. In addition, the inhibition result in the experiment with dengue virus type 2 [2], with West Nile virus and in the experiment with dengue virus type 2 [1] was “Active” each time. The same compound displayed an IC50 in experiment [3] of 3.48 µM. Consider `O=C(Cn1sc2ccccc2c1=O)NCc1cn(CCOc2ccccc2)nn1`, for which the inhibition result in the experiment on dengue virus type 2 [1] is “inactive”. The same measure, in the same setting: in the case of `O=C(Cn1sc2ccccc2c1=O)NCc1cn(CSc2ccccc2)nn1` it was “inactive”; in that of `CC(C)(C)OC(=O)Cn1cc(CNC(=O)Cn2sc3ccccc3c2=O)nn1`, “inactive”. On to `O=C(Cn1sc2ccccc2c1=O)NCc1cn(CC(=O)Nc2cccc(Oc3ccccc3)c2)nn1`, for which the inhibition result with dengue virus type 2 [2] and in the experiment on dengue virus type 2 [1] was “Active” throughout. Regarding `O=C(Cn1cc(COc2cccc(NC(=O)Cn3sc4ccccc4c3=O)c2)nn1)Nc1cccc(Oc2ccccc2)c1`, the inhibition result with dengue virus type 2 [2], in the experiment on West Nile virus and in the experiment on dengue virus type 2 [1] was “Active” throughout. The compound further returned a 50% inhibitory concentration (IC50) in experiment [3] of 4.59 µM. For `O=C(Cn1cc(COc2cccc(NC(=O)Cn3sc4ccccc4c3=O)c2)nn1)Nc1ccccc1`, the inhibition entry in the experiment on dengue virus type 2 [2], with West Nile virus and with dengue virus type 2 [1] was “Active” in each case. Also, in experiment [3], the half-maximal inhibitory concentration (IC50) was found to be 13.4 µM. Regarding `O=C(Cn1sc2ccccc2c1=O)NCc1cn(CC(=O)Nc2ccc(Oc3ccccc3)cc2)nn1`, the inhibition result with dengue virus type 2 [2], in the experiment with West Nile virus and with dengue virus type 2 [1] was “Active” in each case. This compound registered an IC50 in experiment [3] of 4.87 µM. As for `O=C(Cn1sc2ccccc2c1=O)NCc1cn(CC(=O)Nc2ccccc2Oc2ccccc2)nn1`, the inhibition entry in the experiment on dengue virus type 2 [1] is “inactive”. On to `O=C(O)Cn1cc(CNC(=O)Cn2sc3ccccc3c2=O)nn1`, for which the inhibition result with dengue virus type 2 [1] is “inactive”.
